The test system of assay [1] is Candida albicans. The assay can be described thus: Antifungal activity against Candida albicans ATCC 10231 after 48 hrs by broth dilution method. In kind it is functional. Conditions: ATCC 10231, 48 h. A digest of the protocol:
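Yeast grown 48 h at 28 °C in YPD broth (1% yeast extract, 2% peptone, 2% dextrose), centrifuged and washed twice in sterile water. Compounds dissolved in DMSO, serial twofold dilutions 120–0.9 µM in potato dextrose broth. Wells inoculated with about 10^3 cells/mL and incubated ~48–72 h at 28 °C. MIC (µM) read against controls; NCCLS broth dilution.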
(Dilution methods test growth across graded concentrations, often in twofold steps.)

Assay [2] has as its system Aspergillus fumigatus. The assay can be described thus: Antifungal activity against Aspergillus fumigatus HIC 6094 after 48 hrs by broth dilution method. In kind it is functional. Conditions: HIC 6094, 48 h. The essentials: (§1)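 Fungi grown on potato dextrose agar for two weeks at 28 °C. Spores washed three times and resuspended in water at 10⁵ spores/mL initial inoculum. Compounds dissolved in DMSO, serial twofold dilutions 120–0.9 µM in potato dextrose broth. Wells inoculated with about 10^4 cells/mL and incubated ~48–72 h at 28 °C. MIC (µM) read against controls; NCCLS broth dilution.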

Assay [3] concerns Trichophyton rubrum. The assay can be described thus: Antifungal activity against Trichophyton rubrum IFO 9185 after 48 hrs by broth dilution method. The conditions noted are these: IFO 9185, 48 h. In kind it is functional. The essentials:
as §1

Assay [4] relates to Trichophyton mentagrophytes. The assay is described as follows: Antifungal activity against Trichophyton mentagrophytes IFO 40996 after 48 hrs by broth dilution method. The format is functional. The conditions noted are these: IFO 40996, 48 h. The essentials:
as §1

In assay [5] the test system is Ditylenchus myceliophagus. The assay is described as follows: Nematicidal activity against Ditylenchus myceliophagus assessed as immobile nematodes after 2 days. The format is functional.
Assay [6] deals with Caenorhabditis elegans. The assay is described as follows: Nematicidal activity against Caenorhabditis elegans assessed as immobile nematodes after 2 days. In kind it is functional, organism-based. The essentials:
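Worms raised on 8P plates with Na22 bacteria as food. Adults from five-day cultures suspended in water at about 100–250 nematodes/mL. 100 µL of suspension added to compound solutions at various concentrations in 24-well plates at 25 °C. Percentage of immobile worms scored after two days; LD50 derived.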

Converted amounts (≈) assume the structure as drawn. The source made the active and inactive calls. No cut-off for these calls is given here.

On to `COc1ccc(Cc2ccc(OC)c(C3SC4C(=NOC4c4ccc(F)cc4)N3c3ccccc3C)c2)cc1C1SC2C(=NOC2c2ccc(F)cc2)N1c1ccccc1C` (centres undefined), for which the minimal inhibitory concentration (MIC) in assay [1], in assay [2], in assay [3] and in assay [4] was 3.75 µM (≈ 3.2 µg/mL) in each case. For the same compound, the outcome in assay [5] and in assay [6] was Active.
For `COc1ccc(Cc2ccc(OC)c(C3SC4C(=NOC4c4ccc(F)cc4)N3c3ccccc3)c2)cc1C1SC2C(=NOC2c2ccc(F)cc2)N1c1ccccc1` (centres undefined), the MIC in assay [1] is 30 µM (≈ 24.7 µg/mL); in assay [2], 60 µM (≈ 49.5 µg/mL); in assay [3], 30 µM (≈ 24.7 µg/mL); in assay [4], 60 µM (≈ 49.5 µg/mL). Besides, the outcome in assay [5] and in assay [6] was Active.
`COc1ccccc1C1SC2C(=NOC2c2ccc(F)cc2)N1c1ccccc1C` (centres undefined): the minimal inhibitory concentration (MIC) worked out at 60 µM (≈ 25.2 µg/mL) in assay [1], 30 µM (≈ 12.6 µg/mL) in assay [2], 15 µM (≈ 6.31 µg/mL) in assay [3] and 30 µM (≈ 12.6 µg/mL) in assay [4].
For `COc1ccc(Cc2ccc(OC)c(C3SC4C(=NOC4c4ccc(F)cc4)N3c3ccc(F)cc3)c2)cc1C1SC2C(=NOC2c2ccc(F)cc2)N1c1ccc(F)cc1` (centres undefined), the minimal inhibitory concentration (MIC) in assay [1], in assay [2], in assay [3] and in assay [4] was 3.75 µM (≈ 3.23 µg/mL) each time. Besides, the result in assay [5] and in assay [6] was Active.
With `COc1ccccc1C1SC2C(=NOC2c2ccc(F)cc2)N1c1ccccc1` (centres undefined), the minimal inhibitory concentration (MIC) was 120 µM (≈ 48.8 µg/mL) in assay [1], > 120 µM in assay [2], > 120 µM in assay [3] and > 120 µM in assay [4].
Regarding `COc1ccccc1C1SC2C(=NOC2c2ccc(F)cc2)N1c1ccc(O)cc1` (centres undefined), the MIC was 60 µM (≈ 25.3 µg/mL) in assay [1], 60 µM (≈ 25.3 µg/mL) in assay [2], > 120 µM in assay [3] and 60 µM (≈ 25.3 µg/mL) in assay [4].
In the case of `COc1ccc(Cc2ccc(OC)c(C3SC4C(=NOC4c4ccc(F)cc4)N3c3ccc(Cl)cc3)c2)cc1C1SC2C(=NOC2c2ccc(F)cc2)N1c1ccc(Cl)cc1` (centres undefined), the MIC in assay [1], in assay [2], in assay [3] and in assay [4] was 3.75 µM (≈ 3.35 µg/mL) throughout. Further, the outcome in assay [5] and in assay [6] was Active.
As to `COc1ccc(Cc2ccc(OC)c(C3SC4C(=NOC4c4ccc(F)cc4)N3c3ccc(O)cc3)c2)cc1C1SC2C(=NOC2c2ccc(F)cc2)N1c1ccc(O)cc1` (centres undefined), the minimal inhibitory concentration (MIC) in assay [1] came out at 15 µM (≈ 12.9 µg/mL); in assay [2], 15 µM (≈ 12.9 µg/mL); in assay [3], 7.5 µM (≈ 6.43 µg/mL); in assay [4], 7.5 µM (≈ 6.43 µg/mL). The result in assay [5] and in assay [6] was Active.
For `COc1ccc(Cc2ccc(OC)c(C3SC4C(=NOC4c4ccc(F)cc4)N3c3ccc(C)cc3)c2)cc1C1SC2C(=NOC2c2ccc(F)cc2)N1c1ccc(C)cc1` (centres undefined), the MIC is 7.5 µM (≈ 6.4 µg/mL) in assay [1], 30 µM (≈ 25.6 µg/mL) in assay [2], > 120 µM in assay [3] and 15 µM (≈ 12.8 µg/mL) in assay [4]. For the same compound, the result in assay [5] and in assay [6] was Active.
As for `COc1ccccc1C1SC2C(=NOC2c2ccc(F)cc2)N1c1ccc([N+](=O)[O-])cc1` (centres undefined), the minimal inhibitory concentration (MIC) in assay [1] amounted to 30 µM (≈ 13.5 µg/mL); in assay [2], 60 µM (≈ 27.1 µg/mL); in assay [3] it was 120 µM (≈ 54.2 µg/mL); in assay [4], 30 µM (≈ 13.5 µg/mL).
Turning to `COc1ccc(Cc2ccc(OC)c(C3SC4C(=NOC4c4ccc(F)cc4)N3c3ccc([N+](=O)[O-])cc3)c2)cc1C1SC2C(=NOC2c2ccc(F)cc2)N1c1ccc([N+](=O)[O-])cc1` (centres undefined), the MIC came to 15 µM (≈ 13.7 µg/mL) in assay [1], 30 µM (≈ 27.4 µg/mL) in assay [2], 30 µM (≈ 27.4 µg/mL) in assay [3] and 7.5 µM (≈ 6.86 µg/mL) in assay [4]. Moreover, the outcome in assay [5] and in assay [6] was Active.
As for `COc1ccccc1C1SC2C(=NOC2c2ccc(F)cc2)N1c1ccc(C)cc1` (centres undefined), the MIC in assay [1] is 60 µM (≈ 25.2 µg/mL); in assay [2] it was 120 µM (≈ 50.5 µg/mL); in assay [3], > 120 µM; in assay [4], 120 µM (≈ 50.5 µg/mL).
With `COc1ccccc1C1SC2C(=NOC2c2ccc(F)cc2)N1c1ccc(F)cc1` (centres undefined), the MIC in assay [1] was determined as 120 µM (≈ 50.9 µg/mL); in assay [2], 60 µM (≈ 25.5 µg/mL); in assay [3] it was 60 µM (≈ 25.5 µg/mL); in assay [4], 60 µM (≈ 25.5 µg/mL).
For `C[C@@H]1[C@H](O)[C@@H](C)/C=C/C=C/C=C/C=C/C=C/C=C/C=C/[C@H](O[C@@H]2O[C@H](C)[C@@H](O)[C@H](N)[C@@H]2O)C[C@@H]2O[C@](O)(C[C@@H](O)C[C@@H](O)[C@H](O)CC[C@@H](O)C[C@@H](O)CC(=O)O[C@H]1C)C[C@H](O)[C@H]2C(=O)O` [AMPHOTERICIN B], the minimal inhibitory concentration (MIC) came to 7.5 µM (≈ 6.93 µg/mL) in assay [1], 3.75 µM (≈ 3.47 µg/mL) in assay [2], 3.75 µM (≈ 3.47 µg/mL) in assay [3] and 3.75 µM (≈ 3.47 µg/mL) in assay [4].
Consider `COc1ccccc1C1SC2C(=NOC2c2ccc(F)cc2)N1c1ccc(Cl)cc1` (centres undefined), for which the MIC in assay [1], in assay [2], in assay [3] and in assay [4] was 30 µM (≈ 13.2 µg/mL) in each case.

One may read the MIC as the least concentration at which growth counts as inhibited. High values mean a need for much substance, low ones inhibition by little substance.
